Measurements: ChEMBL document CHEMBL6103596, “Design, Synthesis, and Biological Evaluation of BODIPY-Caged Resiquimod as a Dual-Acting Phototherapeutic” (J Med Chem, 2025)
The source made the active and inactive calls. No cut-off for these calls is given here.

How the values were obtained:
[1] = Photophysical property of the compound assessed as fluorescence quantum yield; assay type: physicochemical
[2] = system: AD293; test: Effect on morphological changes in human AD293 cells at 10 uM; assay type: functional, cell-based
Outline: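 AD293 cells treated with 10 μM compound, followed by LED irradiation or kept unirradiated, then morphology examined by microscopy.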

[3] = Drug uptake in human AD293 cells assessed as increase in red fluorescence at 10 uM measured after 40 mins by fluorescence imaging based analysis; assay type: ADME, cell-based; conditions: ad293, 40 min
[4] = Upregulation of iNOS mRNA expression in mouse RAW264.7 cells assessed as fold change at 100 nM preincubated with NAC followed by compound addition and measured after 30 mins under 650nm LED light irradiation by real-time PCR analysis; assay type: functional; conditions: 0.5 h
Outline: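 RAW264.7 cells seeded at 0.3 million per 35 mm dish. Next day, pretreated with 10 mM N-acetyl-cysteine for 30 min, then given 100 nM compound and 650 nm LED light for 30 min. Total RNA taken 24 h later and reverse transcribed with random primers. SYBR real-time PCR run for 40 cycles (95/60/72 °C). Quantities calculated by the Ct method. Results given as fold change, means ± SD.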

[5] = Photosensitizing ability of the compound assessed as singlet oxygen quantum yield under 600nm monochromatic light irradiation by DPBF based assay relative to control; assay type: functional
Outline: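 Singlet oxygen generation followed by the decrease in DPBF absorbance under irradiation. DPBF (20–25 μm) used at 5–10-fold excess over compound (2.5–5 μm).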

[6] = Induction of superoxide anion radical assessed as DMPO-O2 radical adduct formation under dark condition measured after 10 mins by ESR spectra analysis; assay type: functional
Outline: (§1)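 ESR spectra recorded with DMPO as spin trap to detect superoxide and/or hydroxyl radical adducts, before and after 10 min irradiation of compound.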

[7] = Induction of hydroxyl radical assessed as DMPO-OH radical adduct formation under light irradiation measured after 10 mins by ESR spectra analysis; assay type: functional; outline: as §1
[8] = Phototoxicity in human HaCaT cells assessed as cell viability at 10 uM under 530 ot 650nm 30 mW LED light irradiation and measured after 72 hrs by CCK-8 method relative to control; assay type: functional; conditions: light or radiation study, read-out: Activity
Outline: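 A549, HaCaT and HeLa cells seeded at 2 × 10^3 cells/well in phenol red-free DMEM with 10% FBS. After 24 h, medium replaced with 1% DMSO containing 10 μM compound. After 90 min, one plate kept dark and one exposed to 530 or 650 nm LED (30 mW) for 15 min. Plates incubated 72 h, then CCK-8 read at 450 nm. Viability taken relative to dark control. Triplicates (HaCaT six).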

[9] = Thermal stability of compound in DMSO-d6 at 37.5 degree C measured before 24 hrs by 1H NMR spectroscopy analysis; assay type: physicochemical
Outline: (§2)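 Compound in DMSO-d6 followed by 1H NMR. Degradation taken from the intensity of three signals (one resiquimod, one BODIPY, and the linkage NH), each relative to the DMSO-d6 internal standard, and the three averaged.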

[10] = Thermal stability of compound in DMSO-d6 at 37.5 degree C measured after 3 days by 1H NMR spectroscopy analysis relative to control; assay type: physicochemical; conditions: 72 h; time 3 day; outline: as §2

Activity [1]: 0.411 | Drug uptake [3]: Active | Activity [9]: Not_active | Activity [10]: 15%
SMILES: CCOCc1nc2c(NC(=O)OCC3=C4C(C)=CC(/C=C/c5ccc(OCCOCCOCCOC)cc5)=[N+]4[B-](C)(C)n4c(/C=C/c5ccc(OCCOCCOCCOC)cc5)cc(C)c43)nc3ccccc3c2n1CC(C)(C)O
Activity [2]: inactive | fold change (FC) [4]: ~4 | Activity [5]: 1.2% | Activity [6]: inactive | Activity [7]: inactive | viability at 10 µM [8]: 41%
